Data: publication PMC3304490 (Biochemical Journal, 2012)
Where “and” joins values, the source holds several entries; their conditions need not be identical. Equal entries are not always repeated. Where two headings read alike, the source gives them in different places. Blank lines part the entries; values can stand above or below the molecule they belong to.

Columns and labels:
[1] = biological target: CR8 (DxDxD) domain of LRP (Homo sapiens, UniProt Q07954); assay: Tryptophan fluorescence titration of amino acid ligands with CR8 domain; type: binding; details: for fold weaker Kd than lysine methyl ester: pH 5.5, I=0.02; for ΔG^u: unitary free energy; for slope of Debye–Hückel plot (−zA×zB): ionic-strength-dependence of binding
[2] = biological target: CR5 (DxDDD) domain of LRP (Homo sapiens, UniProt Q07954); assay: Tryptophan fluorescence titration of amino acid ligands with CR5 domain; type: binding; details: for ΔG^u: unitary free energy
In short: (§1)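 Each CR domain (1–3 μM) was titrated at 298 K in buffer with 1 mM Ca2+ and 0.1% PEG 8000: 20 mM Mes at pH 5.5 or 20 mM Tris/HCl at pH 7.4, with NaCl set to the target ionic strength. Tryptophan emission (λex 280 nm) was read at the wavelength of maximal change and averaged over 120 s, with blank and dilution correction. Kd came from a non-linear single-site fit, using the protonated ligand fraction.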

[3] = test system: cluster II CR domains of LRP; assay: Fluorescence titrations, summary statements across several CR domains; type: binding
In short: as §1

[4] = biological target: D1085A (DxxxD) CR8 variant (Homo sapiens, UniProt Q07954, D1085A); assay: Tryptophan fluorescence titration of amino acid ligands with CR8 variant D1085A; type: binding; details: for Kd: I=0.02, pH 5.5, 298 K; for ΔG^u: unitary free energy
In short: as §1

[5] = biological target: CR3 (DxDxD) domain of LRP (Homo sapiens, UniProt Q07954); assay: Tryptophan fluorescence titration of amino acid ligands with CR3 domain; type: binding; details: for ΔG^u: unitary free energy
In short: as §1

[6] = cited from earlier work
[7] = pKa values used for correction of ligand concentration; type: physicochemical; details: pH 5.5
[8] = physiological ionic strength, binding favoured at pH 7.4
[9] = CR3, CR5 and CR8, I=0.02, both pH values
[10] = irrespective of ionic strength or pH, results not shown
[11] = Table 3, pH 7.4, ionic strength not given

Chain of CR3 (DxDxD) domain of LRP (Q07954 852-892 limits assumed): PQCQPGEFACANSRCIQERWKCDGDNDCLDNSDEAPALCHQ
Chain of CR5 (DxDDD) domain of LRP (Q07954 934-973 limits assumed): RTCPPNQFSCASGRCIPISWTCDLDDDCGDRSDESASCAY
Chain of D1085A (DxxxD) CR8 variant (Q07954 1060-1099 D1085A limits assumed): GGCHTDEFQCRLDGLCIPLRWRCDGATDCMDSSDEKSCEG
Chain of CR8 (DxDxD) domain of LRP (Q07954 1060-1099 limits assumed): as the sequence (Q07954 1060-1099 D1085A limits assumed) above, with A26D counted along it

Molecule: COC(=O)[C@@H](N)Cc1c[nH]cn1 [Histidine methyl ester]
ΔG° ([1]; Table 3, pH 5.5): -4.83 kcal/mol
ΔG° ([2]; Table 3, pH 5.5): -4.76 kcal/mol
pKa ([6]; side chain (imidazole)): 5.33
ΔG° ([4]; Table 3, pH 5.5): -3.18 kcal/mol
fraction of the imidazole protonated [7]: ~ 40%
ΔG° ([5]; Table 3, pH 5.5): -3.99 kcal/mol
ΔΔG° compared with lysine methyl ester ([3]; four domains, pH 5.5 and low ionic strength): 0.14 to 0.48 kcal/mol

Molecule: CCOC(=O)[C@@H](N)CCCCN [lysine ethyl ester]
binding affinity compared with lysine methyl ester [1, 10]: negligible difference
binding affinity compared with lysine methyl ester [2, 10]: negligible difference
binding affinity compared with lysine methyl ester [5, 10]: negligible difference

Molecule: NCCCC[C@H](N)C(=O)O [unmodified lysine, lysine]
Kd [1]: 1050 µM
fold weaker Kd than lysine methyl ester [1]: 6 fold

Molecule: Aspartate methyl ester
ΔG° ([1]; Table 3, pH 5.5): -1.51 kcal/mol
ΔG° ([1]; Table 3, pH 7.4): -1.27 kcal/mol
ΔG° ([2]; Table 3, pH 5.5): -1.67 kcal/mol
ΔG° ([2]; Table 3, pH 7.4): -1.63 kcal/mol
Kd [2, 11]: 63000 ± 5000 µM
fold weaker Kd of D1085A variant than of CR8 [4]: ~ 3 fold
ΔG° ([4]; Table 3, pH 5.5): -0.86 kcal/mol
ΔG° ([4]; Table 3, pH 7.4): -0.789 kcal/mol
ΔG° ([5]; Table 3, pH 5.5): -1.48 kcal/mol
ΔG° ([5]; Table 3, pH 7.4): -1.6 kcal/mol
Kd [5, 11]: 66000 ± 11000 µM
fold weaker Kd than lysine methyl ester ([3]; Table 3 domains): 65–450 fold
ΔΔG° compared with lysine methyl ester ([3]; Table 3 domains): 2.46 to 3.63 kcal/mol
perturbation of CR domain tryptophan fluorescence in presence of EDTA ([3]; titrations repeated with EDTA to remove Ca^2+, results not shown): no perturbation

Second part, led by results:

Kd [1]: 4900 ± 250 µM
ΔG° ([1]; Table 3, pH 5.5): -3.15 kcal/mol
fold weaker Kd than lysine methyl ester [1]: 28 fold
Kd [2]: 4100 ± 240 µM
ΔG° ([2]; Table 3, pH 5.5): -3.25 kcal/mol
fold weaker Kd than lysine methyl ester ([2]; pH 5.5): 23 fold
Molecule: COC(=O)[C@H](C)N [Alanine methyl ester]
ΔΔG° compared with lysine methyl ester ([3]; CR5 and CR8): 1.86 to 1.98 kcal/mol

ΔG° ([1]; I=0.02, pH 5.5): -5.02 kcal/mol
Kd ([1]; I=0.02, pH 5.5, 298 K): 210 ± 10 µM
ΔG° ([1]; I=0.02, pH 7.4): -4.68 kcal/mol
ΔG° ([1]; I=0.17, pH 5.5): -4.23 kcal/mol
Kd ([1]; I=0.17, pH 5.5, 298 K): 780 ± 10 µM
ΔG° ([1]; I=0.17, pH 7.4): -4.42 kcal/mol
ΔG^u ([1]; I=0.02, pH 5.5): -7.39 kcal/mol
ΔG^u ([1]; I=0.02, pH 7.4): -7.05 kcal/mol
ΔG^u ([1]; I=0.17, pH 5.5): -6.6 kcal/mol
ΔG^u ([1]; I=0.17, pH 7.4): -6.79 kcal/mol
ΔG° ([2]; I=0.02, pH 5.5): -4.83 kcal/mol
Kd ([2]; I=0.02, pH 5.5, 298 K): 290 ± 10 µM
ΔG° ([2]; I=0.02, pH 7.4): -4.42 kcal/mol
ΔG° ([2]; I=0.17, pH 5.5): -4.18 kcal/mol
Kd ([2]; I=0.17, pH 5.5, 298 K): 840 ± 50 µM
ΔG° ([2]; I=0.17, pH 7.4): -4.25 kcal/mol
difference in ΔG° between pH 5.5 and 7.4 [2, 8]: 0.3 kJ/mol
ΔG^u ([2]; I=0.02, pH 5.5): -7.19 kcal/mol
ΔG^u ([2]; I=0.02, pH 7.4): -6.76 kcal/mol
ΔG^u ([2]; I=0.17, pH 5.5): -6.55 kcal/mol
ΔG^u ([2]; I=0.17, pH 7.4): -6.62 kcal/mol
ΔG° ([4]; I=0.02, pH 5.5): -3.49 kcal/mol
Kd [4]: 2800 ± 110 µM
ΔG° ([4]; I=0.02, pH 7.4): -3.13 kcal/mol
ΔG^u ([4]; I=0.02, pH 5.5): -5.86 kcal/mol
ΔG^u ([4]; I=0.02, pH 7.4): -5.5 kcal/mol
ΔG° ([5]; I=0.02, pH 5.5): -4.33 kcal/mol
Kd ([5]; I=0.02, pH 5.5, 298 K): 680 ± 70 µM
ΔG° ([5]; I=0.02, pH 7.4): -4.25 kcal/mol
ΔG° ([5]; I=0.17, pH 5.5): -3.66 kcal/mol
Kd ([5]; I=0.17, pH 5.5, 298 K): 2090 ± 160 µM
ΔG° ([5]; I=0.17, pH 7.4): -4.23 kcal/mol
ΔG^u ([5]; I=0.02, pH 5.5): -6.69 kcal/mol
ΔG^u ([5]; I=0.02, pH 7.4): -6.62 kcal/mol
ΔG^u ([5]; I=0.17, pH 5.5): -6.02 kcal/mol
ΔG^u ([5]; I=0.17, pH 7.4): -6.6 kcal/mol
Molecule: COC(=O)[C@@H](N)CCCN=C(N)N [Arginine methyl ester]

ΔG° ([1]; 298 K, pH 7.4, I=0.17, from interpolated Kd): -4.66 kcal/mol
ΔG° ([1]; I=0.02, pH 5.5): -5.14 kcal/mol
Kd ([1]; I=0.02, pH 5.5, 298 K): 170 ± 10 µM
ΔG° ([1]; I=0.02, pH 7.4): -5.11 kcal/mol
ΔG° ([1]; I=0.17, pH 5.5): -4.42 kcal/mol
Kd ([1]; I=0.17, pH 5.5, 298 K): 570 ± 20 µM
ΔG° ([1]; I=0.17, pH 7.4): -4.71 kcal/mol
blue shift of CR8 tryptophan fluorescence ([1]; at saturation (Figure 2)): approximately 7 nm
slope of Debye–Hückel plot (−zA×zB) ([1]; pH 5.5): 2.2
maximum quench of CR8 fluorescence at saturation ([1]; pH 7.4, I=0.17, 294 K (Figure 2)): 66%
ΔS° ([1]; pH 7.4, I=0.17, van't Hoff analysis): 29 J·K^−1·mol^−1
slope of Debye–Hückel plot (−zA×zB) ([1]; pH 7.4): 1.5 and 1.53
ΔG ([1]; physiological conditions of 310 K and I=0.17, pH 7.4): -4.57 kcal/mol
Kd ([1]; read-out: interpolated Kd, 298 K, pH 7.4, I=0.17, from van't Hoff plot): 380 µM
ΔG^u ([1]; I=0.02, pH 5.5): -7.5 kcal/mol
ΔG^u ([1]; I=0.02, pH 7.4): -7.46 kcal/mol
ΔG^u ([1]; I=0.17, pH 5.5): -6.79 kcal/mol
ΔG^u ([1]; I=0.17, pH 7.4): -7.07 kcal/mol
ΔH° ([1]; van't Hoff plot 279–310 K, pH 7.4, I=0.17): -2.56 kcal/mol
ΔG° ([2]; I=0.02, pH 5.5): -5.11 kcal/mol
Kd ([2]; I=0.02, pH 5.5, 298 K): 180 ± 10 µM
ΔG° ([2]; I=0.02, pH 7.4): -4.85 kcal/mol
ΔG° ([2]; I=0.17, pH 5.5): -4.4 kcal/mol
Kd ([2]; I=0.17, pH 5.5, 298 K): 600 ± 40 µM
ΔG° ([2]; I=0.17, pH 7.4): -4.64 kcal/mol
ΔG^u ([2]; I=0.02, pH 5.5): -7.46 kcal/mol
ΔG^u ([2]; I=0.02, pH 7.4): -7.22 kcal/mol
ΔG^u ([2]; I=0.17, pH 5.5): -6.76 kcal/mol
ΔG^u ([2]; I=0.17, pH 7.4): -7 kcal/mol
Kd of D1085A, fold higher than for N^α-acetyl-lysine methyl ester [4]: ~ 3 fold
ΔG° ([4]; I=0.02, pH 5.5): -3.32 kcal/mol
Kd [4]: 3700 ± 130 µM
ΔG° ([4]; I=0.02, pH 7.4): -3.27 kcal/mol
fold decrease of Kd compared with N^α-acetyl-lysine methyl ester ([4]; pH 5.5 and I=0.02): less than 4 fold
ΔG^u ([4]; I=0.02, pH 5.5): -5.69 kcal/mol
ΔG^u ([4]; I=0.02, pH 7.4): -5.64 kcal/mol
ΔG° ([5]; I=0.02, pH 5.5): -4.47 kcal/mol
Kd ([5]; I=0.02, pH 5.5, 298 K): 530 ± 50 µM
ΔG° ([5]; I=0.02, pH 7.4): -4.97 kcal/mol
ΔG° ([5]; I=0.17, pH 5.5): -3.99 kcal/mol
Kd ([5]; I=0.17, pH 5.5, 298 K): 1190 ± 110 µM
ΔG° ([5]; I=0.17, pH 7.4): -4.68 kcal/mol
difference in ΔG° between pH 5.5 and 7.4 [5, 8]: 2.9 kJ/mol
ΔG^u ([5]; I=0.02, pH 5.5): -6.84 kcal/mol
ΔG^u ([5]; I=0.02, pH 7.4): -7.34 kcal/mol
ΔG^u ([5]; I=0.17, pH 5.5): -6.36 kcal/mol
ΔG^u ([5]; I=0.17, pH 7.4): -7.05 kcal/mol
fold reduction in Kd compared with N^α-acetyl-lysine methyl ester [3, 9]: 5–18 fold
Molecule: COC(=O)[C@@H](N)CCCCN [Lysine methyl ester]
pKa ([6]; α-amino group): 7.2
increase in ΔG° compared with N^α-acetyl-lysine methyl ester [3, 9]: 1.03 to 1.72 kcal/mol

ΔG° ([1]; I=0.02, pH 5.5): -3.42 kcal/mol
Kd ([1]; I=0.02, pH 5.5, 298 K): 3100 ± 440 µM
ΔG° ([1]; I=0.02, pH 7.4): -3.75 kcal/mol
ΔG° ([1]; I=0.17, pH 5.5): -3.51 kcal/mol
Kd ([1]; I=0.17, pH 5.5, 298 K): 2600 ± 280 µM
ΔG° ([1]; I=0.17, pH 7.4): -3.42 kcal/mol
ΔG° ([2]; I=0.02, pH 5.5): -3.75 kcal/mol
Kd ([2]; I=0.02, pH 5.5, 298 K): 1800 ± 160 µM
ΔG° ([2]; I=0.02, pH 7.4): -3.8 kcal/mol
ΔG° ([2]; I=0.17, pH 5.5): -3.59 kcal/mol
Kd ([2]; I=0.17, pH 5.5, 298 K): 2300 ± 490 µM
ΔG° ([2]; I=0.17, pH 7.4): -3.54 kcal/mol
ΔG° ([4]; I=0.02, pH 5.5): -2.58 kcal/mol
Kd [4]: 12800 ± 2000 µM
ΔG° ([4]; I=0.02, pH 7.4): -2.58 kcal/mol
loss of binding energy for D1085A ([4]; compared with domains with central aspartate): 0.837 to 1.22 kcal/mol
ΔG° ([5]; I=0.02, pH 5.5): -3.47 kcal/mol
Kd ([5]; I=0.02, pH 5.5, 298 K): 2900 ± 120 µM
ΔG° ([5]; I=0.02, pH 7.4): -3.7 kcal/mol
ΔG° ([5]; I=0.17, pH 5.5): -3.47 kcal/mol
Kd ([5]; I=0.17, pH 5.5, 298 K): 2900 ± 280 µM
ΔG° ([5]; I=0.17, pH 7.4): -3.56 kcal/mol
Molecule: COC(=O)[C@H](CCCCN)NC(C)=O [N^α-acetyl-lysine methyl ester]
range of ΔG° values ([3]; CR3, CR5 and CR8, two ionic strengths, pH 5.5 and 7.4): -3.8 to -3.42 kcal/mol
